# Bioassay records deposited in PubChem by several laboratories.
# Sampled rows, rich in hits. Any-hit rate of the full collection: about 1.7%.
# V-ATPase pHluor = regulators of yeast V-ATPase proton pumping, primary screen, pHLuorin cytosolic pH fluorescence | 350,000 compounds, 0.37% hits | response, % at 10 µM | S. cerevisiae | AID 504577, 2011; in the data active means response mostly above about 7.3%, no sharp cut-off; inactive means mostly below about 5.4%; further: actives read high
# NTR1 ag = agonists of human NTR1, primary screen, imaging, U2OS cells, beta-arrestin-GFP, high content; Neurotensin receptor type 1 (Homo sapiens), P30989; NTR1-U2OS beta-arrestin-GFP spot imaging, agonist mode; activation, % at 20 µM; 330,000 compounds, 0.17% hits; AID 493036, 2011;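 active means activation at or above 40% of the spot to cytoplasm intensity ratio, with at least 20 cells analyzed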;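 further: 0% = DMSO without peptide and 100% = 100 nM NTR1 peptide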
# Target sequence (P30989 whole entry, looked up): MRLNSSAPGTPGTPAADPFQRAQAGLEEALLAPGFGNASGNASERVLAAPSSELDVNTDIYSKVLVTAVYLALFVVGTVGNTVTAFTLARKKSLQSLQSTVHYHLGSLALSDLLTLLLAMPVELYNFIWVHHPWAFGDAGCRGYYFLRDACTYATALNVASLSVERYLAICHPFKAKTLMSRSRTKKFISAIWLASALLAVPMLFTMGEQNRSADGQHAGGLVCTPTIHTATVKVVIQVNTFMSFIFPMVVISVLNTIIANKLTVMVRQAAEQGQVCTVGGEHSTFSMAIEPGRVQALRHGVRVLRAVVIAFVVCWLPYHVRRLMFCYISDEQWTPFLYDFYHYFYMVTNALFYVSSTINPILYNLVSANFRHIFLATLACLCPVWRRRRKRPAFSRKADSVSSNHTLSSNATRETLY
# Vif inh = HIV Vif self-association inhibitors, primary screen, imaging, HEK293T, single point; 340,000 compounds, 0.35% hits; inhibition, % at 7.49 µM; HEK293T cells, Vif self-association by quenched fluorescence, 24 h; AID 602346, 2012; in the data active means inhibition above about 50%, passing the limit was not always enough
# SR-BI HDL uptake = inhibitors of SR-BI mediated HDL lipid uptake, primary screen, ldlA[mSR-BI] cells, fluorescence, single point; ldlA[mSR-BI] CHO cells, DiI-HDL uptake fluorescence, 3 h; inhibition, % at 12.5 µM; 320,000 compounds, 0.96% hits; AID 488896, 2010;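 active means mean replicate inhibition of at least 70% and a set share of replicates each scoring 70 or more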;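 further: 0% = median of neutral control wells and 100% = median of positive control wells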
# CaV13 ICDI inh = Disruptors of the CACNA1D IQ motif to Ca2+-dependent inactivation inhibitor domain association, primary screening, Förster resonance energy transfer in intact living …. HEK cells, CFP/YFP FRET ICDI-IQ, plate reader, 10 min; percent FRET-ratio fall versus neutral wells. inhibition, % at 12.3 µM. 340,000 compounds, 0.098% hits;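 active means mean replicate inhibition of at least 30% and at least 1% of replicates passing that level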;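 further: 0% = median of the neutral control wells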
# SR-BI DiI-HDL act = activators of SR-BI mediated DiI-HDL uptake, primary screen, ldlA[mSR-BI] CHO cells, DiI fluorescence | 320,000 compounds, 0.096% hits | 3 h; 100 = double the neutral-control signal | activation, % at 12.5 µM;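 active means mean replicate activation of at least 60% and every replicate at or above 60%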;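 further: 0% = median plate neutral-control signal and 100% = twice that signal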
#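 Material: SR-BI-overexpressing, LDLR-lacking CHO cells; schedule: compound exposure 3 h, 37 °C; reagent: DiI-labelled HDL at 10 µg/mL final; technique: bottom-read fluorescence, 550/595 nm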
# * hit, by the source's call; i = inactive; · = not tested or not shown; + = active, no number.
SMILES,V-ATPase pHluor,NTR1 ag,Vif inh,SR-BI HDL uptake,CaV13 ICDI inh,SR-BI DiI-HDL act
NC(=O)c1nsc(C(=O)N(Cc2cccnc2)C(C(=O)NCc2ccc(F)cc2)c2ccc(O)cc2)c1N (stereo not given),-1.6,0.5,51.1*,·,-4.0,·
O=C1CSC(c2ccccc2[N+](=O)[O-])N1c1ccccc1 (stereo not given),-3.2,1.0,19.2,-4.8,-3.7,4.8
COc1ccc(CCNC(=S)NC2CCN(Cc3ccccc3)CC2)cc1,-1.9,0.9,-0.4,15.1,-1.9,-15.1
COc1ccc(-c2ccc3c(c2)S(=O)(=O)c2cccc(C(=O)NCCOc4ccccc4)c2C3=O)cc1OC,2.9,13.1,5.6,72.7*,·,-72.7
COc1ccc(C2CC(=O)C(c3ccccc3OC)=CN2Cc2ccccc2)cc1 (stereo not given),·,·,·,·,-4.8,·
COc1ccc(/C(C)=N/Nc2ncc(Cl)cc2Cl)c(O)c1,5.4,8.6,·,106.2*,-5.4,-106.1
CC1CC(C)CN(S(=O)(=O)CCNC(=O)c2ccc3c(c2)OCO3)C1 (stereo not given),-2.7,-0.8,-1.1,3.4,-13.6,-3.4
CC(=O)c1sc(NC(=O)COc2ccc([N+](=O)[O-])cc2)nc1C,0.9,0.3,98.4*,17.1,-5.6,-17.1
COc1cc(NC(=O)c2ccc3c(c2)OCO3)c2ncccc2c1,3.0,0.5,34.8,78.0*,·,-78.0
CCOC(=O)Cc1csc(NC(=O)c2sc3nc4c(C)cc(C)cc4cc3c2N)n1,-3.2,1.6,-2.1,80.2*,-9.9,-80.2
COc1ccc2ccccc2c1CN1CCN(c2ncc(Cc3ccccc3)cn2)CC1,·,·,·,·,-9.2,·
CC(=O)OC(C)=O,-2.0,0.2,10.0,-4.8,·,4.8
CCOC(=O)[C@]12CCC=C1N(Cc1ccc3c(c1)OCO3)C(=O)[C@H](CC(=O)NCc1cccc3ccccc13)C2,·,·,·,·,-3.5,·
CC1(C)CC2(CC(c3ccccc3)c3ccc(O)cc3O2)NC(=S)N1 (stereo not given),-2.3,2.8,-1.7,72.0*,-0.5,-72.0
Cc1ccccc1NC(=O)CCc1nnc2ccc(N3CCC4(CC3)OCCO4)nn12,-0.5,-0.4,-3.8,-6.9,-6.0,6.9
COC(=O)c1cccc(NC(=S)Nc2ccccc2Cl)c1,1.4,1.0,-6.8,29.0,-2.3,-29.0
O=C(COc1ccc2c(c1)OCO2)Nc1cccc(F)c1,0.3,0.5,4.9,·,-4.2,·
CCOC(=O)/C(=N\Nc1ccc(Cl)cc1)c1csc(Nc2ccccc2)n1,0.0,31.9,10.8,109.5*,-6.1,-109.5
COCCC(=O)N1CCC(Oc2ccc(C(=O)N3CCCC(COC)C3)cc2)CC1 (stereo not given),0.5,-0.6,-5.3,-17.5,·,17.5
O=C(/C=C/c1ccco1)N1CCC(Cc2ccccc2)CC1,1.0,3.7,64.9*,-8.0,-6.7,8.0
COCCN(C(=O)COC(=O)CCC(=O)c1ccc(Cl)cc1)c1c(N)n(Cc2ccccc2)c(=O)[nH]c1=O,-2.6,-0.7,-1.4,27.6,-3.4,-27.6
O=C(COC(=O)/C=C/c1ccccc1Cl)NC1CCCCCC1,6.3,0.1,48.9,-64.6,-4.3,64.6*
O=C(CCn1nc(-c2ccc(Cl)cc2)ccc1=O)NCCCN1CCCCCC1,-0.5,-1.3,9.0,73.4*,-5.4,-73.4
O=C(c1ccc(Cl)cc1)N1N=CCC1(O)c1ccc(Cl)cc1 (stereo not given),2.4,-0.3,-3.5,88.4*,-4.5,-88.4
CN(C(=O)COC(=O)c1cc(-c2ccc(Cl)s2)nc2ccccc12)C1CCS(=O)(=O)C1 (stereo not given),12.1*,3.5,8.5,43.4,1.0,-43.4
SMILES,V-ATPase pHluor,NTR1 ag,Vif inh,SR-BI HDL uptake,CaV13 ICDI inh,SR-BI DiI-HDL act
Cc1ccc(Cn2c(=N)c(C#N)cc3c(=O)n4cccc(C)c4nc32)cc1,·,0.0,·,·,·,·
O=[N+]([O-])c1ccc(O)c(N=Cc2sc3ccccc3c2O)c1,-2.1,·,1.8,124.5*,-4.9,-124.5
NC(=O)c1ncn([C@@H]2O[C@H](C(=O)N[C@H](Cc3ccccc3)C(=O)O)[C@@H](O)[C@H]2O)n1,·,·,·,·,-5.0,·
C=CCc1c(C)nc(-c2ccccc2)nc1Nc1ccccc1O,1.6,1.6,2.4,101.2*,-3.9,-101.2
Cc1ccc(C(=O)CCS(=O)(=O)c2ccc(Br)cc2)cc1,-4.2,3.8,30.8,-19.1,·,19.1
CCOc1ccc(C(=O)n2cc(C(=O)OC)c3ccccc32)cc1OCC,-3.6,4.6,-5.5,81.4*,-3.4,-81.4
CCN(CC)c1ccc2cc(S(=O)(=O)c3ccc(Cl)cc3)c(=O)oc2c1,1.0,-0.7,i,-17.9,+,17.9
Cc1ccc(NC(=O)C2(C)CCN2Cc2ccc(OC(C)C)cc2)cc1 (stereo not given),·,·,-3.5,·,-4.6,·
O=P(c1ccccc1)(c1ccccc1)N(c1ccccc1)c1ccccc1,1.8,1.0,7.3,0.4,-5.8,-0.4
O=C(O)C1CC=CCC1C(=O)NNc1ccccc1 (stereo not given),-4.7,0.7,-0.9,-13.7,-6.7,13.7
O=C(CNC(=O)c1sc2ccccc2c1Cl)NC1CC1,-0.1,1.0,-11.9,-16.9,-2.1,16.9
CNc1nc(-c2ccc3c(c2)CCN3C(=O)c2ccccc2F)cs1,2.4,·,1.8,69.6,-7.2,-69.6
CCOc1cc(N2CCOCC2)c(OCC)cc1NC(=O)c1ccc2ccccc2n1,-0.9,25.7,-7.9,95.5*,-0.3,-95.4
COC(=O)c1ccc(OCC2c3cc(OC)c(OC)cc3CCN2C(=O)c2ccco2)cc1 (stereo not given),-2.1,1.4,69.2*,35.9,-7.3,-35.9
O=C(c1cc2ccccc2oc1=O)N(Cc1ccco1)Cc1cccs1,1.6,-1.1,58.8*,-12.0,-4.0,12.0
CCOC(=O)c1sc2nc(N3CCOCC3)c3c(c2c1N)CCCC3,-1.8,1.9,20.0,73.9*,-4.1,-73.9
CCCN1CCN(S(=O)(=O)c2c(C)[nH]c(C)c2C(=O)N2CCCCC2)CC1,-1.6,1.2,-9.1,-11.8,-5.5,11.8
C/C(=N\Nc1ncc(Cl)cc1Cl)c1ccc(C#N)cc1,-5.5,1.5,-2.2,15.8,4.5,-15.8
COC(=O)[C@]12C[C@H](CC(=O)NCc3ccc(OC)c(OC)c3)C(=O)N(Cc3ccccc3)C1=C[C@H](C(C)(C)C)O[C@@H]2C,·,·,·,·,-9.3,·
COC(=O)c1c(NC(=O)CSc2nnc(CNc3ccc(Cl)cc3)o2)sc(C)c1C,1.7,3.1,72.4*,42.0,·,-42.0
